Converted amounts (≈) assume the structure as drawn.
Key:
[1] = biological target: T1, Peroxisome proliferator-activated receptor alpha (Homo sapiens, UniProt Q07869); test: Antagonist activity at human PPAR-alpha assessed as inhibition of GW7647-induced effect after overnight incubation by cell-based luciferase reporter gene assay
T1 sequence (Q07869 whole entry): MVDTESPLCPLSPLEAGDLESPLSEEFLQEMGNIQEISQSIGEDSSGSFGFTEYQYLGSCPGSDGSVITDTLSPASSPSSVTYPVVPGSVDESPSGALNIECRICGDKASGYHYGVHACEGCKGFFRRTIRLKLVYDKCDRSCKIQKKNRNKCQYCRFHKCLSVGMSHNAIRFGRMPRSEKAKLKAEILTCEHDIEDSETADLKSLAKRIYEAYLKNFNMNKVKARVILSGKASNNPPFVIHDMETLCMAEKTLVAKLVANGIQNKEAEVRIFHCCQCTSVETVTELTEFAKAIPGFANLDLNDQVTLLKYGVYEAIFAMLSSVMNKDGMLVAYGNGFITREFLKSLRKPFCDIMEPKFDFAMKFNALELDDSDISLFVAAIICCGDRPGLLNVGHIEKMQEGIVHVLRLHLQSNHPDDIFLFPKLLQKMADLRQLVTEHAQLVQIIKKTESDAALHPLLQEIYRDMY

[2] = Metabolic stability in mouse plasma assessed as compound remaining at 1 uM after 30 mins by LC-MS/MS analysis; assay type: ADME, cell-free; settings: read-out: Stability
Method in brief: (§1)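 A 30 mM DMSO stock was diluted to 100 µM in acetonitrile, then spiked into thawed mouse plasma (1 µM final) and incubated at 37 °C. Aliquots were precipitated in acetonitrile containing buspirone, shaken 5 min and centrifuged at 4000g for 10 min. Supernatant was analysed by LC-MS/MS. Percent remaining = concentration at each time / t0 concentration × 100; mean of at least three experiments.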

[3] = Metabolic stability in mouse plasma assessed as compound remaining at 1 uM after 60 mins by LC-MS/MS analysis; assay type: ADME, cell-free; settings: read-out: Stability; method in brief: as §1
Plasma [4] = test: (§2) Metabolic stability in mouse plasma assessed as compound remaining at 1 uM after 24 hrs by LC-MS/MS analysis; assay type: ADME, cell-free; settings: 24 h, 1 µM; method in brief: as §1
[5] = Solubility of the compound in aqueous buffer at pH 7.4 after 24 hrs by LC-MS/MS analysis; assay type: physicochemical
Method in brief: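 Compound from a 10 mM DMSO stock was added to pH 7.4 buffer, vortexed 2 min, then shaken on an orbital shaker for 24 h at room temperature. Samples were then vacuum-filtered through a polycarbonate membrane before measurement.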

Plasma [6] = test: Drug level in mouse plasma treated with 1 uM 5 after 24 hrs by LC-MS/MS analysis; assay type: ADME, cell-free
[7] = as §2; assay type: ADME, cell-free; settings: read-out: Stability; method in brief: as §1

Row | IC50 [1] | remaining at 0.5 h, 1 µM [2] | remaining at 1 h, 1 µM [3] | Stability (Plasma [4]) | solubility at 24 h [5] | Drug metabolism (Plasma [6]) | remaining at 24 h, 1 µM [7] | SMILES
1 | 60 nM | 80% | 62.3% | – | – | – | – | CCn1c(CCCc2ccc(CC(C)(C)C(=O)NS(=O)(=O)c3ccccc3)cc2)nn(Cc2ccc(C(C)(C)C)cc2)c1=O
2 | 311 nM | – | – | 133.9% | 0.012 µM (≈ 7.47 ng/mL) | – | – | CCn1c(CCCc2ccc(-c3ccc(NS(=O)(=O)Cc4ccccc4)cc3)cc2)nn(Cc2ccc(C(C)(C)C)cc2)c1=O
3 | 2.8 nM | 73.1% | 63.7% | – | – | – | – | CCn1c(CCCc2ccc(OC(C)(C)C(=O)NS(=O)(=O)c3ccc(C)cc3)cc2)nn(Cc2ccc(C(C)(C)C)cc2)c1=O
4 | 122 nM | – | – | 128.7% | 0.014 µM (≈ 8.54 ng/mL) | – | – | CCn1c(CCCc2ccc(-c3ccc(NS(=O)(=O)c4ccccc4)nc3)cc2)nn(Cc2ccc(C(C)(C)C)cc2)c1=O
5 | 4.6 nM | 21% | 7% | – | – | – | – | CCn1c(CCCc2ccc(OC(C)(C)C(=O)NS(=O)(=O)C3CCCC3)cc2)nn(Cc2ccc(C(C)(C)C)cc2)c1=O
6 | 42 nM | 86.9% | 86.5% | – | – | – | – | CCn1c(CCCc2ccc(OC(C)(C)C(=O)NS(=O)(=O)C3=CCOC=C3)cc2)nn(Cc2ccc(C(C)(C)C)cc2)c1=O
7 | 78 nM | 75.4% | 66.6% | – | – | – | – | CCn1c(CCCc2ccc(OC(C)(C)C(=O)NS(=O)(=O)c3ccoc3)cc2)nn(Cc2ccc(C(C)(C)C)cc2)c1=O
8 | – | 6.7% | 0.7% | – | – | – | – | CCn1c(CCCc2ccc(OC(C)(C)C(=O)NS(=O)(=O)c3ccccc3)cc2)nn(Cc2ccc(C(C)(C)C)cc2)c1=O
9 | 6.6 nM | 1.7% | 0.1% | – | – | – | – | CCn1c(CCCc2ccc(OC(C)(C)C(=O)NS(=O)(=O)C3CC3)cc2)nn(Cc2ccc(C(C)(C)C)cc2)c1=O
10 | – | – | – | – | – | metabolite_detected | – | CCn1c(CCCc2ccc(OC(C)(C)C(=O)O)cc2)nn(Cc2ccc(C(C)(C)C)cc2)c1=O
11 | 13 nM | 89.5% | 81.9% | – | – | – | 2.7% | CCn1c(CCCc2ccc(OC(C)(C)C(=O)NS(=O)(=O)c3ccc(C(C)C)cc3)cc2)nn(Cc2ccc(C(C)(C)C)cc2)c1=O
